Experimental data from ChEMBL document CHEMBL3792310, “Amine-free melanin-concentrating hormone receptor 1 antagonists: Novel non-basic 1-(2H-indazole-5-yl)pyridin-2(1H)-one derivatives and mitigation of mutagenicity in Ames test” (Bioorg Med Chem, 2016).
Each block holds one molecule with its values, some of them ahead of it. Activity calls are given as the source filed them. No cut-off for these calls is given here.

How the values were obtained:
[1] = molecular target: T1, Melanin-concentrating hormone receptor 1 (Homo sapiens, UniProt Q99705); assay: Displacement of [125I]-MCH(4 to 19) from human MCHR1 expressed in CHO cell membranes after 1 hr liquid scintillation counting
[2] = molecular target: Melanin-concentrating hormone receptor 1 (Rattus norvegicus, UniProt P97639); assay: Displacement of [125I]-MCH(4 to 19) from rat MCHR1 expressed in CHO cell membranes after 1 hr by liquid scintillation counting
Salmonella typhimurium = assay: Mutagenicity in Salmonella typhimurium TA1537 assessed as increase in number of revertant colony up to 5000 ug/plate by Ames test in absence of S9 fraction; format: toxicity, organism-based; settings: salmonella enterica subsp. enterica serovar typhimurium
How it was run: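 Ames test in Salmonella typhimurium TA1537, with and without S9 metabolic activation. A positive call is a more than two-fold increase in revertant colonies over vehicle control.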

[3] = molecular target: T1, Melanin-concentrating hormone receptor 1; assay: Antagonist activity at human MCHR1 expressed in CHO cells assessed as inhibition of MCH-stimulated Ca2+ mobilization measured every 2 secs by fluorometric analysis; format: functional, cell-based
How it was run: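 Human MCHR1 stably transfected into CHO dhfr− cells; clone no.4 used. Cells seeded at 20000/well, cultured about 24 h at 37 °C in 5% CO2, loaded with Fluo4 dye for 30 min. Compound in 10 mM HEPES pH 7.4 buffer with 0.1% BSA added first, then MCH(4–19) at 2 nM final. Fluorescence read at 2 s intervals; inhibition % taken against ligand-only and DMSO-only wells.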

[4] = Oral bioavailability in Sprague-Dawley rat plasma at 1 mg/kg administered through cassette dosing by LC/MS/MS analysis; format: ADME, organism-based
How it was run: (§1)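 Male SD rats, eight weeks old, fed; cassette dosing iv at 0.1 mg/kg or po at 1 mg/kg as a suspension in 0.5% methylcellulose, n = 3. Plasma taken from blood, deproteinized with acetonitrile, centrifuged, and the supernatant measured by LC/MS/MS. AUC covers 0–8 h.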

[5] = Total plasma clearance in Sprague-Dawley rat at 0.1 mg/kg, iv administered through cassette dosing by LC/MS/MS analysis; format: ADME, organism-based; how it was run: as §1
[6] = Volume of distribution at steady state in Sprague-Dawley rat at 0.1 mg/kg, iv administered through cassette dosing by LC/MS/MS analysis; format: ADME, organism-based; settings: in vivo, read-out: Vdss; how it was run: as §1
[7] = Cmax in Sprague-Dawley rat at 1 mg/kg, po administered through cassette dosing by LC/MS/MS analysis; format: ADME, organism-based; parameters: dose 1 mg/kg, route oral; settings: in vivo; how it was run: as §1
[8] = Tmax in Sprague-Dawley rat at 1 mg/kg, po administered through cassette dosing by LC/MS/MS analysis; format: ADME, organism-based; settings: in vivo; how it was run: as §1
[9] = AUC(0 to 8 hrs) in Sprague-Dawley rat at 1 mg/kg, po administered through cassette dosing by LC/MS/MS analysis; format: ADME, organism-based; parameters: dose 1 mg/kg, route oral; settings: in vivo; how it was run: as §1
Rattus norvegicus [10] = assay: Anorectic effect in DIO-F344/Jcl rat at 3 mg/kg, po administered for 2 days started 2 hrs prior to onset of dark period measured during compound dosing; format: functional
How it was run: (§2)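 Male DIO-F344/Jcl rats, 44 weeks old, on high-fat diet from 5 weeks of age. Singly housed on powder high-fat diet and habituated to oral dosing with tap water, then grouped by day-0 food intake and body weight. Oral dosing at 2 mL/kg in 0.5% methylcellulose 2 h before dark onset for 2 days, n = 6. Two-day food intake is expressed as inhibition rate versus vehicle.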

Rattus norvegicus [11] = assay: Antiobesity activity in DIO-F344/Jcl rat assessed as reduction in body weight at 3 mg/kg, po dosed for 2 weeks and measured every 2 or 3 days relative to vehicle control; format: functional, organism-based
How it was run: (§3)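 DIO-F344 rats, 48 weeks old, habituated and grouped as for the acute study. Dosed orally once daily for 2 weeks at 2 mL/kg in 0.5% methylcellulose, 1–3 h before dark onset, after body weight measurement; n = 6. Sibutramine positive control. Food intake read every 2 or 3 days. Body weight change is taken as percent of initial weight; mean and SD reported.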

Rattus norvegicus [12] = assay: Anorectic effect in DIO-F344/Jcl rat at 10 mg/kg, po administered for 2 days started 2 hrs prior to onset of dark period measured during compound dosing; format: functional; how it was run: as §2
Rattus norvegicus [13] = assay: Antiobesity activity in DIO-F344/Jcl rat assessed as reduction in body weight at 5 mg/kg, po dosed for 2 weeks and measured every 2 or 3 days relative to vehicle control; format: functional; parameters: scale not given: the % may be the effect or the level left; how it was run: as §3
Rattus norvegicus [14] = assay: Antiobesity activity in DIO-F344/Jcl rat assessed as reduction in body weight at 10 mg/kg, po dosed for 2 weeks and measured every 2 or 3 days relative to vehicle control; format: functional; parameters: scale not given: the % may be the effect or the level left; how it was run: as §3
[15] = Fraction unbound in DIO-F344/Jcl rat plasma at 10 mg/kg, po; format: ADME, organism-based
Mus musculus [16] = species: Mus musculus; assay: Anorectic effect in wild type mouse assessed as reduction in food intake; format: functional, organism-based
Mus musculus [17] = species: Mus musculus; assay: Toxicity in MCHR deficient mouse assessed as effect on food intake; format: organism-based; settings: in vivo
Rattus norvegicus [18] = assay: Trough plasma concentration in DIO-F344/Jcl rat at 10 mg/kg, po; format: ADME, organism-based; settings: in vivo, read-out: Cmin
Plasma = assay: Unbound plasma concentration in DIO-F344/Jcl rat at 10 mg/kg, po; format: ADME, organism-based; settings: in vivo
[19] = Ratio of drug level in brain to plasma in po dosed DIO-F344/Jcl rat; format: ADME, organism-based; settings: read-out: BPR
Cytochrome P450 1A2 = molecular target: T2, Cytochrome P450 1A2 (Homo sapiens, UniProt P05177); assay: Reversal inhibition of CYP1A2 (unknown origin) at 10 uM; format: ADME
T2 sequence (P05177 whole entry): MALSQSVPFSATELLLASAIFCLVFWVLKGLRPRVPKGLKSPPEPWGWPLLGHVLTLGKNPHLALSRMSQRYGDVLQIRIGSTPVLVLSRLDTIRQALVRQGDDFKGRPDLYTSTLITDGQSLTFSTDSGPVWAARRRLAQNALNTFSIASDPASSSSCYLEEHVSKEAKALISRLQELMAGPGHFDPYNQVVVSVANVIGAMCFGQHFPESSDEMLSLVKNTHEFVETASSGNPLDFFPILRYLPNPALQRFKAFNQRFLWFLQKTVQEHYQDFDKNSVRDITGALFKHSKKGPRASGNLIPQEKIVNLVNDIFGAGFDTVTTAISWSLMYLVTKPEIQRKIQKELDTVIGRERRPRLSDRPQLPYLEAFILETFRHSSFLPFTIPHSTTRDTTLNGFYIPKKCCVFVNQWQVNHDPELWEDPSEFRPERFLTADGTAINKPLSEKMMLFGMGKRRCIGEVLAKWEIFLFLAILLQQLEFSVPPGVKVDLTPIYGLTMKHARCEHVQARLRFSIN

Cytochrome P450 2C8 = molecular target: T3, Cytochrome P450 2C8 (Homo sapiens, UniProt P10632); assay: Reversal inhibition of CYP2C8 (unknown origin) at 10 uM; format: ADME
T3 sequence (P10632 whole entry): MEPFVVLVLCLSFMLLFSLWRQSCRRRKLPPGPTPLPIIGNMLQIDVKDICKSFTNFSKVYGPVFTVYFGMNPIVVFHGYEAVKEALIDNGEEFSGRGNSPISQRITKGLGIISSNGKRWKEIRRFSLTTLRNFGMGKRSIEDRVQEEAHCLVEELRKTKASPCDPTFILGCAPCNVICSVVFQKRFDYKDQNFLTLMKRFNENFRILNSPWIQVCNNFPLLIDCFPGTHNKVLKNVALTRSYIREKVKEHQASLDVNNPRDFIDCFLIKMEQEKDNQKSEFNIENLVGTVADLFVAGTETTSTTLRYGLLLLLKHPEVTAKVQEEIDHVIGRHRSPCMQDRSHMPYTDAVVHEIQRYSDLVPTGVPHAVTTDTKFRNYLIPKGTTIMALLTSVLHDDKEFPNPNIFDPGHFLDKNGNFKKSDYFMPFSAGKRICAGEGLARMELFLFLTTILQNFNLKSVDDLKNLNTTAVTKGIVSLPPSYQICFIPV

Cytochrome P450 2C9 = Cytochrome P450 2C9 (Homo sapiens, UniProt P11712); assay: Reversal inhibition of CYP2C9 (unknown origin) at 10 uM; format: ADME
Cytochrome P450 2D6 = Cytochrome P450 2D6 (Homo sapiens, UniProt P10635); assay: Reversal inhibition of CYP2D6 (unknown origin) at 10 uM; format: ADME
Cytochrome P450 3A4 = Cytochrome P450 3A4 (Homo sapiens, UniProt P08684); assay: Reversal inhibition of CYP3A4 (unknown origin) at 10 uM; format: ADME
Rattus norvegicus [20] = assay: Anorectic effect in DIO-F344/Jcl rat assessed as reduction in cumulative food intake at 5 mg/kg, po administered once daily for 2 weeks measured during compound dosing; parameters: scale not given: the % may be the effect or the level left
Rattus norvegicus [21] = assay: Anorectic effect in DIO-F344/Jcl rat assessed as reduction in cumulative food intake at 10 mg/kg, po administered once daily for 2 weeks measured during compound dosing; parameters: scale not given: the % may be the effect or the level left

T1 sequence (Q99705 whole entry): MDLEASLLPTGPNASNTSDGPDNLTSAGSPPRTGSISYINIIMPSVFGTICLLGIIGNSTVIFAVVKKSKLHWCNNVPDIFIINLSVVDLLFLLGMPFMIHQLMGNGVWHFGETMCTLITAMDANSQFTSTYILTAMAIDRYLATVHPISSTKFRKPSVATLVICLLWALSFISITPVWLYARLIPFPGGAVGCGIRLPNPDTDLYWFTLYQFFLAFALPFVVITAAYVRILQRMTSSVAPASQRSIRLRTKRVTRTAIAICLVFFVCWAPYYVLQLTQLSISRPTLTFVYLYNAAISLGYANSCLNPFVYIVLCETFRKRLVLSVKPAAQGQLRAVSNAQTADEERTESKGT
Melanin-concentrating hormone receptor 1 (Rattus norvegicus, UniProt P97639), sequence (P97639 whole entry): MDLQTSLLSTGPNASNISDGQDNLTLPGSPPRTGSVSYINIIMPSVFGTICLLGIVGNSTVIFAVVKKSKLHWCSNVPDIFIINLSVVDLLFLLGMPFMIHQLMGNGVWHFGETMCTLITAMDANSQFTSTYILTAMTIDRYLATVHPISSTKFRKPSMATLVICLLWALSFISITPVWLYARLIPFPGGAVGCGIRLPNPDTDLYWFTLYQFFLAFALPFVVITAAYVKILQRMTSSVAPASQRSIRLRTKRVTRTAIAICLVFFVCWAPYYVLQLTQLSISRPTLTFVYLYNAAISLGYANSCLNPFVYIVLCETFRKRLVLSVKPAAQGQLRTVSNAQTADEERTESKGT
Cytochrome P450 3A4, sequence (P08684 whole entry): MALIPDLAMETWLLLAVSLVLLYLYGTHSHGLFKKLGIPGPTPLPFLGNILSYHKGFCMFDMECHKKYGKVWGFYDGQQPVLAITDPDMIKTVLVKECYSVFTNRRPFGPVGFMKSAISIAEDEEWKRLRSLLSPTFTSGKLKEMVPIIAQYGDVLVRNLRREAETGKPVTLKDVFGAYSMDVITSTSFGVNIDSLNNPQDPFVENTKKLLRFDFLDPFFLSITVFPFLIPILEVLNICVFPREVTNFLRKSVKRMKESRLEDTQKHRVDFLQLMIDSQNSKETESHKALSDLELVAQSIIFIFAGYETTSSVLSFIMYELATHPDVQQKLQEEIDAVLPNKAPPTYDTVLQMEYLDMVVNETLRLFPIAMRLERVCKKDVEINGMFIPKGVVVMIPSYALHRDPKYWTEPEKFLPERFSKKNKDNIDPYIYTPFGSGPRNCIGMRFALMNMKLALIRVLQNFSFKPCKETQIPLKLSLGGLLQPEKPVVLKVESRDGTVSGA
Cytochrome P450 2D6, sequence (P10635 whole entry): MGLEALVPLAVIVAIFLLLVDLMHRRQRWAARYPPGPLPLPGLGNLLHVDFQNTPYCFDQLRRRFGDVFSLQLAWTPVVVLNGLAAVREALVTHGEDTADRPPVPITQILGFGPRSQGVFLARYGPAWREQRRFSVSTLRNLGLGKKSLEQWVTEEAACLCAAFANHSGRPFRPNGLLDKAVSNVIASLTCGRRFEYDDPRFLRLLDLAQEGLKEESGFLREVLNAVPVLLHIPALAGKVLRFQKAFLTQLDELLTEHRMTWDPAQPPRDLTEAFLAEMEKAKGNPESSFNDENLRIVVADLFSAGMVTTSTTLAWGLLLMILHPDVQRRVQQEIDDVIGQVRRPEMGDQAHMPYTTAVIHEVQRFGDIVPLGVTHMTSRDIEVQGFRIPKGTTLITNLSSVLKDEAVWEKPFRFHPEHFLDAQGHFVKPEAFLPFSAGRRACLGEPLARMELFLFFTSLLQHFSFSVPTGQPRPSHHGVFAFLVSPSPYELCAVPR
Cytochrome P450 2C9, sequence (P11712 whole entry): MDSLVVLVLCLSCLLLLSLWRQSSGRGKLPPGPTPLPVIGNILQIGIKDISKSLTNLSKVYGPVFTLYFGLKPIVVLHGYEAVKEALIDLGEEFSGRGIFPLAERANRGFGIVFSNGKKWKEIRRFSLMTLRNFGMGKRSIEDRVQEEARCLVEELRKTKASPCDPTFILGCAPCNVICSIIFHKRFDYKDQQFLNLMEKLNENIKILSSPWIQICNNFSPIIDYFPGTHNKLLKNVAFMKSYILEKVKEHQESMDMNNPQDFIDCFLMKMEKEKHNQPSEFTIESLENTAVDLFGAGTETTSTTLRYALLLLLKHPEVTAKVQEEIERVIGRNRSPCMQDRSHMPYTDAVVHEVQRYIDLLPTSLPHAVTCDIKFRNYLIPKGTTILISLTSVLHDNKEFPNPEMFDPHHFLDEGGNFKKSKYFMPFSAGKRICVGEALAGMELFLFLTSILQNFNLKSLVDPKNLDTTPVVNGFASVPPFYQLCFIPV

IC50 [1]: 140 nM
IC50 [2]: 65 nM
Structure (SMILES): CCn1nc2ccc(-n3ccc(OCc4ccc(Cl)cc4)cc3=O)cc2c1C

IC50 [1]: 31 nM
IC50 [2]: 23 nM
IC50 [3]: 33 nM
bioavailability [4]: 37%
clearance [5]: 3.45 mL/min/kg
Vd [6]: 0.676 L/kg
Cmax [7]: 291 ng/mL
Tmax [8]: 4 h
AUC(0-t) at 6 h [9]: 1810 ng·h/mL
Structure (SMILES): Cc1c2cc(-n3ccc(OCc4ccc(Cl)cc4)cc3=O)ccc2nn1C1CC1
Activity (Salmonella typhimurium): Non-toxic

IC50 [1]: 38 nM
IC50 [2]: 26 nM
IC50 [3]: 79 nM
fraction unbound [15]: 0.022
concentration (Rattus norvegicus [18]): 3.36 µM
Cp(f) (Plasma): 73.9 nM
Kp [19]: 0.66
bioavailability [4]: 78%
clearance [5]: 4.93 mL/min/kg
Vd [6]: 0.949 L/kg
Cmax [7]: 426 ng/mL
Tmax [8]: 2.7 h
AUC(0-t) at 6 h [9]: 2880 ng·h/mL
inhibition (INH) (Cytochrome P450 1A2): Not Active
inhibition (INH) (Cytochrome P450 2C8): Not Active
inhibition (INH) (Cytochrome P450 2C9): Not Active
inhibition (INH) (Cytochrome P450 2D6): Not Active
inhibition (INH) (Cytochrome P450 3A4): Not Active
Structure (SMILES): Cc1c2cc(-n3ccc(OCc4csc(C(F)(F)F)c4)cc3=O)ccc2nn1C1CC1
Activity (Salmonella typhimurium): Non-toxic
Activity (Rattus norvegicus [10]): 21.5%
Activity (Rattus norvegicus [11]): Active
Activity (Rattus norvegicus [12]): 30.6%
Activity (Rattus norvegicus [13]): 3.9%
Activity (Rattus norvegicus [14]): 7.6%
Activity (Mus musculus [16]): Dose-dependent effect
Activity (Mus musculus [17]): Non-toxic
Activity (Rattus norvegicus [20]): 12.2%
Activity (Rattus norvegicus [21]): 23.2%

IC50 [1]: 69 nM
Structure (SMILES): Cc1c(C2CC2)nn2ccc(-n3ccc(OCc4ccc(Cl)cc4)cc3=O)cc12

IC50 [1]: 170 nM
IC50 [2]: 90 nM
Structure (SMILES): Cc1c2cc(-n3ccc(OCc4ccc(C(F)(F)F)s4)cc3=O)ccc2nn1C

IC50 [1]: 130 nM
IC50 [2]: 76 nM
Structure (SMILES): Cc1c2cc(-n3ccc(OCc4nc(C(F)(F)F)cs4)cc3=O)ccc2nn1C

IC50 [1]: 230 nM
IC50 [2]: 130 nM
Structure (SMILES): Cc1c2cc(-n3ccc(OCc4csc(C(F)(F)F)n4)cc3=O)ccc2nn1C

IC50 [1]: 74 nM
IC50 [2]: 38 nM
Structure (SMILES): Cc1c2cc(-n3ccc(OCc4cc(C(F)(F)F)cs4)cc3=O)ccc2nn1C
